Data taken from ChEMBL document CHEMBL4665845, “CRISPR-Cas9 Genome-Wide Knockout Screen Identifies Mechanism of Selective Activity of Dehydrofalcarinol in Mesenchymal Stem-like Triple-Negative Breast Cancer Cells” (2020).
Activity calls are given as the source filed them. The calls are words filed in the database; no cut-off is given here.

Columns and labels:
[1] = system: MDA-MB-231; test: Growth inhibition of human MDA-MB-231 cells after 48 hrs by SRB assay; assay type: functional
In short: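 Cells were exposed to compound for 48 h, and growth was read by sulforhodamine B staining. TGI (total growth inhibition concentration, μM) was taken from concentration–response curves, n = 3, means ± SEM. MDA-MB-231 cells were grown in IMEM with 10% FBS at 37 °C in 5% CO2.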

[2] = system: BT-549; test: Growth inhibition of human BT-549 cells after 48 hrs by SRB assay; assay type: functional
[3] = organism: Homo sapiens; test: Selectivity index, ratio of TGI for growth inhibitor of human BT-549 to TGI for growth inhibitor of human MDA-MB-231; assay type: functional
[4] = system: MDA-MB-157; test: Growth inhibition of human MDA-MB-157 cells after 48 hrs by SRB assay; assay type: functional
[5] = system: HCC1806; test: Growth inhibition of human HCC1806 cells after 48 hrs by SRB assay; assay type: functional
[6] = system: MDA-MB-468; test: Growth inhibition of human MDA-MB-468 cells after 48 hrs by SRB assay; assay type: functional
[7] = system: MDA-MB-453; test: Growth inhibition of human MDA-MB-453 cells after 48 hrs by SRB assay; assay type: functional
[8] = organism: Homo sapiens; test: Selectivity index, ratio of LC50 for growth inhibitor of human MDA-MB-157 to LC50 for growth inhibitor of human MDA-MB-231; assay type: functional
In short: (§1)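 Selectivity index is the LC50 of the named TNBC line divided by the LC50 in MDA-MB-231 cells.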

[9] = organism: Homo sapiens; test: Selectivity index, ratio of LC50 for growth inhibitor of human BT-549 to LC50 for growth inhibitor of human MDA-MB-231; assay type: functional; in short: as §1
[10] = organism: Homo sapiens; test: Selectivity index, ratio of LC50 for growth inhibitor of human […] to LC50 for growth inhibitor of human MDA-MB-231; assay type: functional; in short: as §1
[11] = organism: Homo sapiens; test: Selectivity index, ratio of LC50 for growth inhibitor of human MDA-MB-468 to LC50 for growth inhibitor of human MDA-MB-231; assay type: functional; in short: as §1
[12] = organism: Homo sapiens; test: Selectivity index, ratio of LC50 for growth inhibitor of human MDA-MB-453 to LC50 for growth inhibitor of human MDA-MB-231; assay type: functional; in short: as §1
[13] = system: MDA-MB-231; test: Cytotoxicity against human MDA-MB-231 cells assessed as reduction in cell viability at 0.03 to 3 uM after 48 hrs by SRB assay; assay type: functional, cell-based; settings: dose microM 0.03-3, time 48.0 hrs
[14] = system: MDA-MB-453; test: Cytotoxicity against human MDA-MB-453 cells assessed as reduction in cell viability at 0.03 to 3 uM after 48 hrs by SRB assay; assay type: functional, cell-based; settings: dose microM 0.03-3, time 48.0 hrs
[15] = read-out: LC50 (the source's name)

Q: Which TGI [1] does the source give for `C=CCCCCC(O)/C=C/C#CC#C[C@@H](O)C=C` (mixture of isomers) here?
A: Its TGI is 360 nM.

Q: And the TGI [2]?
A: Its TGI is 4200 nM.

Q: What about the Selectivity Index [3] of the same compound?
A: The Selectivity Index was 12.

Q: How did the TGI [1] turn out when `C=C[C@@H](O)C#CC#C[C@@H](O)/C=C\CCCCCCC` [FALCARINDIOL] was run?
A: Its TGI is 6000 nM.

Q: And the TGI [2]?
A: The TGI was 9000 nM.

Q: And the Selectivity Index [3]?
A: Its Selectivity Index is 1.5.

Q: With `C=CCCCCCC(O)/C=C/C#CC#C[C@@H](O)C=C` (single isomer, unassigned) [DENDROARBOREOL B] as the compound, how does the TGI [1] read?
A: Its TGI is 160 nM.

Q: And the TGI [2]?
A: Its TGI is 1100 nM.

Q: What about the Selectivity Index [3] of the same compound?
A: Its Selectivity Index is 6.9.

Q: Which results are given for `C=CCCCCC/C=C\CC#CC#C[C@@H](O)C=C`?
A: GI50 [1]: 51 nM; TGI [1]: 89 nM; CC50 [1, 15]: 170 nM; GI50 [4]: 59 nM; TGI [4]: 130 nM; CC50 [4, 15]: 290 nM; GI50 [2]: 220 nM; TGI [2]: 420 nM; CC50 [2, 15]: 900 nM; GI50 [5]: 300 nM; TGI [5]: 540 nM; CC50 [5, 15]: 1200 nM; GI50 [6]: 850 nM; TGI [6]: 2000 nM; CC50 [6, 15]: 4400 nM; GI50 [7]: 2800 nM; TGI [7]: > 5000 nM; CC50 [7, 15]: > 5000 nM; RatioLC50 [8]: 1.7; RatioLC50 [9]: 5.3; RatioLC50 [10]: 7.1; RatioLC50 [11]: 26; RatioLC50 [12]: > 29; Selectivity Index [3]: 7.3

Q: For `C=C[C@@H](O)C#CC#CC/C=C\CCCCCCC`, which TGI [1] is on record?
A: Its TGI is 6000 nM.

Q: What about the TGI [2] of the same compound?
A: Its TGI is 9000 nM.

Q: What about the Selectivity Index [3] of the same compound?
A: Its Selectivity Index is 1.5.

Q: `O=C(Nc1ccccc1)c1cc([N+](=O)[O-])ccc1Cl` was tested. Which Activity [13] did it give?
A: Its Activity is “inactive”.

Q: What about the Activity [14] of the same compound?
A: The Activity was “inactive”.

Q: What does the source list for `C=CCCCCCC(O)/C=C/C#CC#CC(O)CC` (mixture of isomers)?
A: TGI [1]: 4300 nM; TGI [2]: > 5000 nM

Q: Which results are given for `C=CCCC/C=C\[C@H](O)C#CC#C[C@H](O)C=C`?
A: TGI [1]: 12000 nM; TGI [2]: 29000 nM; Selectivity Index [3]: 2.4
